Experimental data as given in PubChem BioAssay AID720717 (ICCB-Longwood Screening Facility, Harvard Medical School, 2013).
“And” between values parts separate entries of the source, which are not always exact repeats. Equal values may be shown once. About 150 (0.29%) of roughly 51,000 compounds were called active.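 The calls were made as follows: active = both repeat wells score below -2 in polarization z-score versus plate sample wells, excluding overly bright wells; inactive = the rest.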 For the sample, actives were picked, then their nearest neighbours and some compounds at random.

Each molecule was assayed on LANA (ORF73) N-terminal peptide binding to nucleosomes, Human herpesvirus 8 (assay: LANA N-terminal peptide–nucleosome interaction blockers – biochemical, fluorescence polarization, FITC-LANA1-23, chicken nucleosomes, primary screen (AID 720717)). Details: FITC-LANA1-23 / chicken nucleosome fluorescence polarization; stronger effect = lower value.
Summary of the method: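 Test system: purified chicken nucleosomes with FITC-labelled LANA N-terminal peptide (1-23); Input: 240 nM purified chicken nucleosomes (480 nM peptide binding sites), final; Medium: TEN-BT buffer, pH 7.5; Timing: 10–45 min, room temperature; Technique: fluorescence polarization, 480 nm excitation, 535 nm parallel and perpendicular emission; Replication: duplicates.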

Row | SMILES | z-score
1 | CC(=O)O/N=C/c1ccc(N(C)C)cc1 | 0.621 (inactive)
2 | CCN(Cc1ccccc1)C(=O)C1CCN(Cc2cc(Br)c(O)c(OC)c2)CC1 | -0.834 (inactive)
3 | Cc1ccc(C(CC(=O)O)c2ccccc2)c(O)c1 (configuration not stated) | 0.53 (inactive)
4 | COc1ccc2oc(=O)cc(-c3cc4ccccc4o3)c2c1 | -0.251 (inactive)
5 | COc1cccc(/C=N/NC(=O)c2cccc(C)c2)c1O | -0.518 (inactive)
6 | COC(=O)CSc1nc(-c2ccccc2)cc(C)c1C#N | -0.143 (inactive)
7 | S=C(Cc1ccccc1)N1CCCCC1 | 0.211 (inactive)
8 | N#Cc1c(F)cccc1NC(=O)CN1CCCCC1 | -0.136 (inactive)
9 | N/C(=N\OC(=O)Nc1ccccc1)c1ccno1 | -0.0325 (inactive)
10 | CCCCn1cc(/C=N/NC(=O)c2cc3cc(OC)ccc3n2C)c2ccccc21 | -0.47 (inactive)
11 | CC[N+](C)(CC)CCC[n+]1c(-c2ccccc2)c2cc(N)ccc2c2ccc(N)cc21 | -3.89 (active) and -3.44 (active)
12 | CCNc1nc(N2CCOCC2)c2ccccc2n1 | 1.02 (inactive)
13 | CCN(CC)S(=O)(=O)c1c(C)nn(S(=O)(=O)c2ccccc2)c1C | 1.21 (inactive)
14 | COc1ccc(CCN2C(=O)CSC2c2ccc3cccc(O)c3n2)cc1OC (configuration not stated) | 1.12 (inactive)
15 | CCc1ccc2[nH]c(=O)c(CN(Cc3ccco3)C(=O)c3ccccc3)cc2c1 | 0.0145 (inactive)
16 | Cc1ccc(-c2nc3ccccc3[nH]2)cc1NC(=O)C(C)C | -0.762 (inactive)
17 | CN(C)/C=C/c1nc(C(F)(F)F)c(C#N)s1 | 5.21 (inactive)
18 | Cc1ccc(-n2nc(C)c(C(=O)O)n2)cc1 | -0.785 (inactive)
19 | COCCNC(=O)N1c2ccccc2Sc2ccccc21 | 0.827 (inactive)
20 | O=C1NC(c2ccccc2)=NC1(Nc1ccccn1)C(F)(F)F (configuration not stated) | 0.245 (inactive)
21 | CCn1cc(S(=O)(=O)Nc2cc(C)on2)cn1 | -2.19 (active)
22 | COc1cccc(/C=C2/Sc3ccc(C(=O)NCc4ccco4)cc3NC2=O)c1 | -0.179 (inactive)
23 | Cc1c(NC(=O)c2ccc3c(c2)C(=O)N(C)C3=O)cccc1C(=O)O | -0.278 (inactive)
24 | O=C(Nc1ccc(Cl)cc1)Nc1cc(C(=O)NCC2CCCO2)ccc1N1CC2CC(C1)c1cccc(=O)n1C2 (configuration not stated) | 0.571 (inactive)
25 | Cc1occc1-c1nnc2n1N=C(c1ccc(-c3cc(Cl)ccc3Cl)o1)CS2 | -0.0445 (inactive)
26 | CCc1ccc(N2COc3ccc4c(CC)cc(=O)oc4c3C2)cc1 | 0.115 (inactive)

Row | SMILES | z-score
27 | O=c1[nH]ncc2c1[nH]c1ccccc12 | 0.221 (inactive)
28 | Cc1[nH][nH]c(=O)c1C(c1cccc(Cl)c1)C(C#N)C#N (configuration not stated) | -0.349 (inactive)
29 | COc1ccc(C2C3=C(CCCC3=O)N(CC(=O)O)C3=C2C(=O)CCC3)cc1 | 1.54 (inactive)
30 | Cc1ccc2c(c1)cc(CN(Cc1ccco1)C(=O)c1ccccc1)c1nnnn12 | 0.235 (inactive)
31 | CCC(=O)NC1CC(=O)N(c2ccc(F)cc2)C1 (configuration not stated) | -0.098 (inactive)
32 | Cc1ccc2c(n1)sc1c(=O)n(-c3ccccc3)nnc12 | 0.192 (inactive)
33 | Cc1cc(C)n(C(C)CC(=O)Nc2ccc(CN3CCC(C)CC3)cc2)n1 (configuration not stated) | -0.62 (inactive)
34 | O=c1c(-c2cc3ccccc3o2)[n+]([O-])c2ccccc2n1O | -2.61 (active)
35 | CCCNC(=O)c1cc2c(Cl)ccc3c2n1CCO3 | -0.473 (inactive)
36 | CCCCCn1c(=O)[nH]c2cc(C(=O)Nc3cc(OC)c(OC)c(OC)c3)ccc2c1=O | -0.668 (inactive)
37 | O=C(Nc1ccc(-c2cn3cccnc3n2)cc1)C1CCCC1 | 0.642 (inactive)
38 | O=C(O)c1ccc(Sc2ccccc2C(=O)O)c(C(=O)O)c1 | 0.129 (inactive)
39 | C=C(C)Cn1nc(C)c(-c2cc(C(=O)O)[nH]n2)c1C | -0.083 (inactive)
40 | O=C1c2ccccc2C(=O)N1CNc1ccc(I)cc1 | -0.239 (inactive)
41 | S=C(NCc1ccco1)Nc1nn(Cc2ccc(Cl)cc2Cl)cc1Cl | 1.51 (inactive)
42 | Clc1ccc(C2N=C(c3cnccn3)NN2)cc1 (configuration not stated) | -2.98 (active)
43 | N/C(=N\OC(=O)CC1CCCCC1)c1ccccc1 | -0.568 (inactive)
44 | N#CCn1cc(C(=O)C(F)(F)F)c2ccccc21 | 0.359 (inactive)
45 | CCOC(=O)C(N)Cc1c[nH]c2ccccc12 (configuration not stated) | 0.0765 (inactive)
46 | CCCCC(C)C(N)=O (configuration not stated) | -0.323 (inactive)
47 | Cc1ccccc1-c1n[nH]n2c1nc(=O)c1cc(Cl)ccc12 | 0.639 (inactive)
48 | CN(C)CCC(O)c1cc(Cl)sc1Cl (configuration not stated) | 0.472 (inactive)
49 | CCN(CC)C(=O)Cc1c(C(=O)O)[nH]c2ccc(Cl)cc12 | 0.22 (inactive)
50 | CC(C)(Oc1ccc(Cl)cc1)C(=O)Nc1ccc2oc(-c3cccnc3)nc2c1 | 0.188 (inactive)
51 | CCCc1cc(SCC(=O)O)n2c(nc3ccccc32)c1C#N | -0.397 (inactive)
52 | O=C1NN=C(Cc2ccccc2)C1CCO (configuration not stated) | -1.42 (inactive)
